Assay results from ChEMBL document CHEMBL3414485, “Development of cyclic NGR peptides with thioether linkage: structure and dynamics determining deamidation and bioactivity” (J Med Chem, 2015).
Activity calls are given as the source filed them. No cut-off for these calls is given here. Where a SMILES comes first, the peptide text is derived from it. Bridges are numbered along the chain shown (N, C = ends).

How the values were obtained:
[1] = Chemical stability 0.2M NH4OAc at pH 5.0 at 1 mg/ml at room temperature assessed as ratio of Asn-containing cyclic peptides after 24 hrs by HPLC method; format: physicochemical; conditions: 0.2 M NH4OAc buffer, read-out: Stability
In short: (§1)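 Peptide at 1.0 mg/mL (~2 mM). Buffer runs at room temperature: 0.2 M NH4OAc pH 5.0, PBS pH 7.4 or 0.1 M Tris pH 8.1. Medium runs at 37 °C in DMEM GlutaMAX-I with 10% FCS and gentamicin 160 μg/mL. Sampled at 24 and 48 h by analytical RP-HPLC. Asn/isoAsp/Asp ratio taken from peak AUC, species identified by MS and Asp reference peptides.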

[2] = Chemical stability PBS buffer at pH 7.4 at 1 mg/ml at room temperature assessed as ratio of Asn-containing cyclic peptides after 48 hrs by HPLC method; format: physicochemical; conditions: read-out: Stability; in short: as §1
[3] = Chemical stability PBS buffer at pH 7.4 at 1 mg/ml at room temperature assessed as ratio of Asn-containing cyclic peptides after 24 hrs by HPLC method; format: physicochemical; conditions: read-out: Stability; in short: as §1
[4] = Chemical stability 0.1M Tris buffer at pH 8.1 at 1 mg/ml at room temperature assessed as ratio of Asn-containing cyclic peptides after 48 hrs by HPLC method; format: physicochemical; conditions: read-out: Stability; in short: as §1
[5] = Chemical stability 0.1M Tris buffer at pH 8.1 at 1 mg/ml at room temperature assessed as ratio of Asn-containing cyclic peptides after 24 hrs by HPLC method; format: physicochemical; conditions: read-out: Stability; in short: as §1
[6] = Chemical stability DMEM cell culture medium at pH 7.3 at 1 mg/ml at 37 degC assessed as ratio of Asn-containing cyclic peptides after 24 hrs by HPLC method; format: physicochemical; conditions: read-out: Stability; in short: as §1
[7] = target: T1, Integrin alpha-V/beta-3 (Homo sapiens) (UniProt P05106+P06756); test: Binding affinity to integrin alphav beta3 receptor assessed as receptor-mediated cell adhesion in human A2058 cells at 10 nM to 1 uM and measured every 20 seconds for 25 hrs at 10 kHz by xCELLigence SP system based method
In short: (§2)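 A2058 human melanoma cells grown in RPMI 1640 with 10% FCS, 2 mM L-glutamine and penicillin/streptomycin at 37 °C, 5% CO2. Electrodes coated 20 min at 4 °C with peptide (10-fold dilutions in 0.1% gelatin/PBS), dried 5 min. Background read 30 min, then 10^4 cells/well added. Impedance recorded every 20 s for 25 h at 10 kHz, in triplicate. ΔCI at 5, 10 and 25 h, normalized to gelatin-only control (100%).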

[8] = Chemical stability 0.2M NH4OAc at pH 5.0 at 1 mg/ml at room temperature assessed as ratio of Asn-containing cyclic peptides after 48 hrs by HPLC method; format: physicochemical; conditions: 0.2 M NH4OAc buffer, read-out: Stability; in short: as §1
[9] = Chemical stability DMEM cell culture medium at pH 7.3 at 1 mg/ml at 37 degC assessed as ratio of Asn-containing cyclic peptides after 48 hrs by HPLC method; format: physicochemical; conditions: read-out: Stability; in short: as §1
[10] = target: T1, Integrin alpha-V/beta-3 (Homo sapiens); test: Binding affinity to integrin alphav beta3 receptor assessed as receptor-mediated cell adhesion in human A2058 cells at 10 nM to 100 nM and measured every 20 seconds for 5 to 25 hrs at 10 kHz by xCELLigence SP system based method; in short: as §2
[11] = target: T1, Integrin alpha-V/beta-3 (Homo sapiens); test: Binding affinity to integrin alphav beta3 receptor assessed as receptor-mediated cell adhesion in human A2058 cells at 1 uM and measured every 20 seconds for 5 to 25 hrs at 10 kHz by xCELLigence SP system based method; in short: as §2
[12] = target: T1, Integrin alpha-V/beta-3 (Homo sapiens); test: Binding affinity to integrin alphav beta3 receptor assessed as receptor-mediated cell adhesion in human A2058 cells at 10 nM to 1 uM and measured every 20 seconds for >5 hrs at 10 kHz by xCELLigence SP system based method; in short: as §2
[13] = target: T1, Integrin alpha-V/beta-3 (Homo sapiens); test: Binding affinity to integrin alphav beta3 receptor assessed as receptor-mediated cell adhesion in human A2058 cells at 100 nM and measured every 20 seconds for 25 hrs at 10 kHz by xCELLigence SP system based method; in short: as §2

SMILES	remaining at 24 h, 1 mg/ml [1] [%]	remaining at 48 h, 1 mg/ml [2] [%]	remaining at 24 h, 1 mg/ml [3] [%]	remaining at 48 h, 1 mg/ml [4] [%]	remaining at 24 h, 1 mg/ml [5] [%]	remaining at 24 h, 1 mg/ml [6] [%]	Activity [7]	remaining at 48 h, 1 mg/ml [8] [%]	remaining at 48 h, 1 mg/ml [9] [%]	Activity [10]	Activity [11]	Activity [12]	Activity [13]
N=C(N)NCCC[C@@H]1NC(=O)CNC(=O)[C@H](CC(N)=O)NC(=O)CCSC[C@@H](C(N)=O)NC1=O	100	89	94	73	86	0	Active	99	–	–	–	–	–
CC(=O)N[C@H]1CSSC[C@@H](C(N)=O)NC(=O)[C@H](CCCNC(=N)N)NC(=O)CNC(=O)[C@H](CC(N)=O)NC1=O (Ac-CNGRC-NH2; disulfide 1-5)	–	93	96	71	85	46	–	100	0	Active	–	–	–
N=C(N)NCCC[C@@H]1NC(=O)CNC(=O)[C@H](CC(N)=O)NC(=O)[C@H](CCCCN)NC(=O)CC[C@@H](C(N)=O)NC1=O (KNGRE-NH2; lactam N-5)	–	100	–	100	–	92	–	100	54	Active	inactive	–	–
N=C(N)NCCC[C@@H]1NC(=O)CNC(=O)[C@H](CC(N)=O)NC(=O)CSCCC(C(N)=O)NC1=O (single isomer, unassigned)	100	44	64	43	66	0	inactive	96	–	–	–	–	–
N=C(N)NCCC[C@@H]1NC(=O)CNC(=O)[C@H](CC(N)=O)NC(=O)[C@H](CCCCN)NC(=O)CSC[C@@H](C(N)=O)NC1=O ({CH2CO}-KNGRC-NH2; thioether N-5)	100	43	58	15	36	0	inactive	90	–	–	–	–	–
N=C(N)NCCC[C@@H]1NC(=O)CNC(=O)[C@H](CC(N)=O)NC(=O)CSC[C@@H](C(N)=O)NC1=O ({CH2CO}-NGRC-NH2; thioether N-4)	85	15	36	13	19	0	–	67	–	–	–	Active	Active
N=C(N)NCCC[C@@H]1NC(=O)CNC(=O)[C@H](CC(N)=O)NC(=O)[C@@H]2CCCN2C(=O)CSC[C@@H](C(N)=O)NC1=O ({CH2CO}-PNGRC-NH2; thioether N-5)	100	75	86	47	67	–	inactive	98	–	–	–	–	–
